This is a sample that favours compounds with a hit; in the whole collection about 4% have one here.
CHOP inh: inhibitors of CHOP promoter induction, primary screen, cell-based, unfolded protein response, luciferase reporter; CHO-K1 CHOP-promoter luciferase, tunicamycin-induced, 15-18 h; hit rate 3.8% among 220,000; inhibition, % at 10 µM;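 active = compounds that reduced the stress-induced luciferase reporter signal by more than about 70% of percent inhibition, limit read from the data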;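 also: 0% = tunicamycin plus vehicle and 100% = wells without tunicamycin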
Hsp70 act: Hsp70 transcriptional activators, primary screen, cell-based, HeLa, Hsp70 promoter luciferase, luminescence, 10 µM. AID 1203, 2008. hit rate 0.04% among 200,000. activation, % at 10 µM. HeLa Hsp70 promoter luciferase reporter; scaled: vehicle 0, proteasome-inhibitor control 100%;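 active = activation above the mean across all tested compounds plus 3 SD, cutoff set per campaign, cut at about 5.5% in these data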;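 also: 100% = MG132 at 30 µM as the positive control and 0% = DMSO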
S1P3 antagonist: S1P3 receptor antagonists, primary screen, cell-based; Sphingosine 1-phosphate receptor 3 (Homo sapiens), Q99500; CHO S1P3 NFAT-BLA reporter, FRET fluorescence, antagonist mode; inhibition, % at 4.98 µM; hit rate 0.27% among 170,000; AID 485, 2006;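 active = inhibition above the plate cutoff, the mean inhibition of test wells on that plate plus 3 SD, cut at about 28% in these data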;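 also: cells challenged with S1P at its EC80 of 0.8 µM; blue over green emission ratio from cleaved BLA substrate after 4 h stimulation; 0% = S1P-stimulated wells and 100% = unstimulated DMSO-only wells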
MDM2 E3 inh: MDM2-luciferase reporter signal enhancers, primary screen, MDM2 E3 ligase inhibitor project, cell-based, luminescence, 1536-well; E3 ubiquitin-protein ligase Mdm2 (Homo sapiens), Q00987; cell-based MDM2 ubiquitination luciferase reporter, 2 h; 0 = plate control, 100 = twice control, blank-subtracted; signal enhancement, % at 5 µM; hit rate 0.11% among 210,000;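 active = signal enhancement of 30% or more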;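 also: luminescence tracks abundance of the self-degrading MDM2-luciferase fusion protein; higher signal means inhibition of MDM2 E3 ligase activity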
Target sequence (Q00987 whole entry, looked up, the tested form may be a part): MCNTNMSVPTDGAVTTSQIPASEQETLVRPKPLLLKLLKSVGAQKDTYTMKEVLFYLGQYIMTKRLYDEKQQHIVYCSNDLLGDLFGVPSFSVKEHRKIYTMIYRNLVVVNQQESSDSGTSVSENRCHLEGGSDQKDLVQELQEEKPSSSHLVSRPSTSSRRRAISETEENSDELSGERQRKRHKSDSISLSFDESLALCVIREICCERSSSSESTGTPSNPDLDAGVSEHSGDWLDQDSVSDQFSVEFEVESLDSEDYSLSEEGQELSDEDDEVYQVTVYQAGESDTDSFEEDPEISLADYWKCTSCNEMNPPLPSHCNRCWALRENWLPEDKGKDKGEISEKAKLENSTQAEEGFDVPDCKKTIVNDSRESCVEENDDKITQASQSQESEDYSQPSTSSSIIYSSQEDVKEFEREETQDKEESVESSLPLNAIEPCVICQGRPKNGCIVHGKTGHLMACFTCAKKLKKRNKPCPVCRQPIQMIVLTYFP
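Material: Stable MDM2–luciferase fusion reporter cells | Amount: 2000 cells seeded into each well | Dosing: One concentration, 5 µM, with 0.2% DMSO | Incubation: 4 h cell settling then 2 h compound exposure, 37 °C | Measured by: Luciferase luminescence | Read-out basis: % enhancement relative to plate controls after blank subtraction | Benchmarks: Control and blank well means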
Starred values were filed as active, the others as inactive; . = no result given.

SMILES | CHOP inh | Hsp70 act | S1P3 antagonist | MDM2 E3 inh
CC(C)CCNC(=O)c1c(N)n(CC2CCCO2)c2nc3ccccc3nc12 (stereo unspecified) | 76* | 0 | . | -7
Cc1ccc(N2C(=O)NC(=O)/C(=C/C=C/c3ccco3)C2=O)cc1 | 101* | 0 | 0 | -11
Cc1ccc(C(=O)n2cc(CCN3CCS(=O)(=O)CC3)c3ccccc32)cc1 | 18 | 0 | . | -10
Ic1ccccc1CNC1C2CCN(CC2)C1C(c1ccccc1)c1ccccc1 (stereo unspecified) | 15 | . | . | .
CCCCn1c(=O)c(C(=O)Nc2ccsc2C(=O)OC)c(O)c2ccccc21 | 20 | 0 | 9 | 22
O=C1CCN(C(=O)C(Cl)Cl)N1 | -4 | 0 | 1 | -13
N[C@@H](Cn1ccc(=O)[nH]c1=O)C(=O)O | -12 | . | . | .
Cc1cc(O)c(CN2CCN(c3ccccc3)CC2)cc1C | 82* | 0 | . | -14
CCCCCn1c(=O)c(C(=O)Nc2ccncc2)c(O)c2ccccc21 | . | . | -8 | .
O=C1NC(=S)N(c2ccccc2F)C(=O)/C1=C\c1cccs1 | 83* | 0 | 3 | -10
C=CCc1cc(C=C2C(=O)N(C)C(=O)N(C)C2=O)cc(OCC)c1OCc1ccccc1 | 89* | 0 | 10 | 3
Cc1cccc(CN2CCN(c3ccc(Cl)cc3)CC2)c1 | 83* | 0 | -8 | -2
Cc1ccc2c(c1)C1CN(C)CCC1N2C(=O)COc1ccc(S(=O)(=O)N2CCOCC2)cc1 (stereo unspecified) | -4 | 0 | 76* | -12
C=CCc1cc(C=C2C(=O)NC(=O)NC2=O)cc(OC)c1OCc1ccc(C(=O)O)cc1 | 1 | 0 | -3 | 22
CC1(C)CN=C(Nc2ccc(F)c(F)c2)S1 | 82* | 0 | -11 | -11
CCOc1ccc(N=Cc2c(O)n(CCc3ccc(OC)c(OC)c3)c(=O)[nH]c2=O)cc1 | 90* | . | 10 | -4
Nc1c(C(=O)NCCN2CCOCC2)c2nc3ccccc3nc2n1Cc1ccccc1 | 34 | . | -8 | -14
O=C(CN1CCOCC1)NCC(=O)Nc1ccc(Br)cc1C(=O)c1ccccc1 | -5 | 0 | . | -15
NC(=O)Nc1ccc(C(=O)OCC(=O)Nc2ccc(Cl)cc2C(=O)c2ccccc2)cc1 | 76* | 0 | 3 | 7
C[C@]12Cc3cn4c(nc3C=C1CCC1C2CC[C@@]2(C)[C@H]1CC[C@@]2(O)C#N)nc1ccccc14 (stereo partly specified) | 7 | . | . | .
Cc1ccc2c(c1)C1CN(C)CCC1N2C(=O)Cc1cccs1 (stereo unspecified) | -11 | 0 | -15 | -7
Brc1ccc(CN2CCNCC2)s1 | 71* | 0 | . | 0
CCn1cc(C(=O)c2cccs2)c2ccccc21 | 77* | 0 | . | 1
CCCCCCCCCCCCCC(=O)O[C@@H]1[C@@H](C)[C@@]2(O)[C@@H](C=C(CO)C[C@@]3(O)C(=O)C(C)=C[C@@H]23)C2C(C)(C)[C@@]21OC(C)=O (stereo partly specified) | -44 | . | . | .
CCOC(=O)Cc1csc(NC(=O)c2c(O)c3ccccc3n(CCC(C)C)c2=O)n1 | 89* | 0 | -1 | -10
SMILES | CHOP inh | Hsp70 act | S1P3 antagonist | MDM2 E3 inh
C=CCNC(=O)c1c(N)n(Cc2ccco2)c2nc3ccccc3nc12 | 77* | 0 | . | -16
O=C(O)c1ccc2c(c1)C1C(Cl)C(Sc3ccccc3[N+](=O)[O-])CC1C(c1cccc([N+](=O)[O-])c1)N2 (stereo unspecified) | 81* | 0 | 13 | -11
CCN1C[C@]2(C)CC[C@H](O)[C@@]34C5C[C@@H]6[C@@H](OC)C[C@@](O)(C5[C@H]6O)[C@@H](CC23)C14 (stereo partly specified) | 24 | . | . | .
CC(C)Oc1cc(-n2c(=S)[nH]c3ccccc3c2=O)c(Cl)cc1Cl | 83* | 1 | . | -17
Cc1ccc(CN2C(=O)NC(=O)C3(Cc4c(nc5ccccn5c4=O)N4CCCCCC43)C2=O)cc1 (stereo unspecified) | 86* | 0 | -2 | 13
Cc1nn(Cc2ccccc2)c(Cl)c1C(=O)OC(C)C(=O)Nc1ccc(F)cc1Cl (stereo unspecified) | 54 | 0 | 9 | -16
Cc1cccc(C)c1NC(=O)c1cccn(Cc2ccc3c(c2)OC(F)(F)O3)c1=O | 86* | 0 | . | -16
c1ccc2c3c([nH]c2c1)C1(CCNCC1)NCC3 | 7 | . | -1 | -14
CC(C)CCCn1c(O)c(/C=C2/C=CC=N2)c(=O)[nH]c1=O | 85* | 0 | -2 | -5
CCCCCn1c(=O)c(C(=O)NCc2ccncc2)c(O)c2ccccc21 | 8 | 0 | -12 | -13
COc1ccc(CCNC(=O)c2c(N)n(CCN3CCOCC3)c3nc4ccccc4nc23)cc1 | 76* | 0 | -5 | -12
CCOP(=O)(OCC)c1cc(C)c(O)c(C(C)(C)C)c1 | 0 | . | 7 | -1
CCC(C)n1c(O)c(/C=N/NC(=O)c2ccncc2)c(=O)[nH]c1=S (stereo unspecified) | 45 | 0 | 2 | -7
O=C1NC(=O)N(c2ccc3c(c2)OCO3)C(=O)/C1=C\c1ccc(N2CCCCC2)o1 | -2 | 0 | -2 | -10
CN1CCC23CCCC[C@H]2C1Cc1ccc(O)cc13 (stereo partly specified) | 16 | . | . | .
C=CCn1c(O)c(C=Nc2ccc(N(CC)CC)cc2)c(=O)[nH]c1=O | 71* | 0 | . | -14
CCCCN1C(=O)/C(=C/C=C/c2ccco2)C(=O)NC1=S | -30 | 0 | -43 | -14
Cc1ccc(N2C(=O)NC(=O)/C(=C/c3ccoc3)C2=O)cc1 | -48 | . | 4 | -8
CCOc1cccc(=NC2CCCCC2)c2c(C)n(C)c(C)c12 | 79* | . | 16 | -14
O=C1NC(=O)C(=Cc2ccc(-c3ccccc3[N+](=O)[O-])o2)C(=O)N1 | 95* | . | -8 | -14
NC(=NCCC[C@H](N)C(=O)O)N[N+](=O)[O-] | 0 | . | . | .
COc1cccc(/C=C2\N=C(c3cncc(Br)c3)OC2=O)c1 | 85* | 0 | -13 | -18
CCCCCCn1c(=O)c(C(=O)Nc2nc(CC(=O)OCC)cs2)c(O)c2ccccc21 | 84* | . | -16 | 0
CCCn1c(C)c(C(=O)c2ccc3ccccc3c2)c2ccccc21 | -18 | . | . | .
CC(N)c1cccc(Cl)c1Cl (stereo unspecified) | -4 | . | . | .
CCOc1ccc(-n2c(-c3ccoc3)nc3ccccc3c2=O)cc1 | 30 | 0 | . | -3
CC1(C)C2SCC(=O)N2CCN1CC(=O)NN (stereo unspecified) | 84* | . | 13 | -15
O=C1NC(=O)C2(Cc3ccccc3N3CCCC32)C(=O)N1c1cccc(Cl)c1 (stereo unspecified) | 12 | 0 | -9 | 0
CCOP1(=S)Oc2cc3c(cc2C(C(=O)OC)(C(F)(F)F)O1)OCO3 (stereo unspecified) | 82* | 0 | 12 | -17

High-throughput results as filed in PubChem.
